From PubChem
Diaphorase act – compounds boosting diaphorase resazurin reduction – biochemical, uHTS, resorufin fluorescence, counter-screen for diaphorase-coupled primary assays, primary screen; Diaphorase/resazurin coupled assay, 16 min; stronger effect = higher value; 1 = vehicle wells, 0 = NADH-free wells; activation factor at 20 µM; actives 0.005% (n = 190,000); AID 1229, 2008;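 active = diaphorase activity raised at least twofold by the compound at 20 µM; inactive = activation factor below 2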
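Material: Clostridium kluyveri diaphorase, purified enzyme; Quantity: enzyme 0.07 U/mL final; Medium: HEPES pH 7.4 buffer with MgCl2 and Tween 20; Dosing: single compound dose of 20 µM, 1% DMSO final; Schedule: 16 min reaction at room temperature; Measured by: red resorufin fluorescence at 544/590 nm excitation/emission.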
Diaph inh CS – diaphorase inhibitors and chemical oxidizers, primary screen, counter-screen for diaphorase-coupled primary assays, biochemical, uHTS, resorufin fluorescence. diaphorase resazurin-to-resorufin fluorescence, NADH, 16 min; bacterial (C. kluyveri) enzyme, not human. inhibition, % at 20 µM. actives 0.69% (n = 190,000);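 active = primary screen inhibition at 20 µM above a set limit, cut at about 50% in these data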;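 also: plate controls were DMSO with full reaction for no effect and wells lacking NADH for full effect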
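controls = No-NADH positive control and DMSO neutral control | system = Clostridium kluyveri diaphorase enzyme | timing = reaction incubation of 16 min at room temperature | signal = resorufin fluorescence 544/590 nm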
FLuc inhib CS – firefly luciferase enzyme inhibitors, primary screen, artefact control for luciferase-based inhibitor screens, biochemical, luminescence, ATPLite; 10 min; Luciferin 4-monooxygenase (Photinus pyralis), P08659; actives 1.5% (n = 200,000); inhibition, % at 10 µM;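 active = inhibition above about 50% when tested at 10 µM, limit read from the data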
Target sequence (P08659 whole entry, looked up): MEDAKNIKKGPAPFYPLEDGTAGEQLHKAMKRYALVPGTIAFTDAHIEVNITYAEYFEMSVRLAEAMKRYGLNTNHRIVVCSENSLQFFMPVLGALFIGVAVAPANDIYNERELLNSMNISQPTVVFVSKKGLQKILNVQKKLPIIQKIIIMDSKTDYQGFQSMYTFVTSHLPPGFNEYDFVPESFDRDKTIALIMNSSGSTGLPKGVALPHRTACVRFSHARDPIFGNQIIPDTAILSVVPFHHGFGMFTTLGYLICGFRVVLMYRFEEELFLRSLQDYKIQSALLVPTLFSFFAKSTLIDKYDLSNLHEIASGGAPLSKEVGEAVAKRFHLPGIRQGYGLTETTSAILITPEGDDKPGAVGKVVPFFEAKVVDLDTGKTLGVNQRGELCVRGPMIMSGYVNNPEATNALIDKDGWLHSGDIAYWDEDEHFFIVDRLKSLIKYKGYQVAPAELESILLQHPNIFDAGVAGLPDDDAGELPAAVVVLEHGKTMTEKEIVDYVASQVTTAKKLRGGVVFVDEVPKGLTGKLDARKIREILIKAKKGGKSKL
FLuc act counter – FLuc activators, initial screening, artefact control for FLuc-dependent activation tests, biochemical, ATPlite luminescence | ATPlite luciferase biochemical, 10 min; 0 = ATP-free wells, 1 = DMSO control | activation factor at 10 µM | Luciferin 4-monooxygenase (Photinus pyralis), P08659 | 200,000 tested, under 10 active;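 active = luciferase activation factor, scaled between plate controls, of at least 2 with compound at 10 µM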
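Assay system – cell-free luciferase reagent · Medium – PBS-based ATP solution · Dosing – test compounds dosed from 2 mM stocks in 100% DMSO · Timing – 10 min, room temperature · Technique – light output (luminescence) · Measure – luminescence gain marking luciferase activators · Controls – No-ATP low control, compound-free enzyme-plus-ATP high control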
G6PDH counter – L. mesenteroides G6PDH inhibitors, counter-screen for G6PDH-coupled screening assays, biochemical, Leuconostoc mesenteroides enzyme | Purified L. mesenteroides G6PDH, diaphorase/resazurin coupled fluorescence, 45 min | inhibition, % at 5 µM | actives 0.12% (n = 200,000) | glucose-6-phosphate dehydrogenase [Leuconostoc mesenteroides]; in the data active = inhibition above about 50%
Active calls of the source: *. A selection: hits, their analogues and other compounds. The true share with any hit is near 2.3%.

SMILES	Diaphorase act	Diaph inh CS	FLuc inhib CS	FLuc act counter	G6PDH counter
C/C(=N\NC(=O)c1ccccc1O)c1cccs1	1	5	92*	0.1	4
COc1cc(/C=N/Nc2nc3ccccc3[nH]2)cc(Br)c1OCC(=O)N(C)C	1.1	-8	17	0.8	0
CC(=O)c1c(NCc2ccccc2)nc(=O)n(-c2ccccc2)c1C	0.9	9	-1	1	3
Cc1occc1C(=O)N=Nc1c(O)n(C)c2ccccc12	1	5	60*	0.4	4
Cc1ccccc1S(=O)(=O)c1c(C)cc(-c2ccccc2)[nH]c1=O	0.9	12	-5	1	5
O=C(Nc1sc2c(c1C(=O)O)CCC2)c1ccco1	0.8	20	16	0.8	-2
CCOC(=O)c1cc2c(C)n(-c3ccc(OCC)cc3)c(C)c2ccc1=O	1	4	0	1	5
COc1cc(/C=N/NC(=O)C2CCN(CC(O)COCc3ccccc3)CC2)ccc1O (configuration not stated)	1	4	-2	1	1
Oc1[nH]c2ccccc2c1N=Nc1ccc(F)cc1	0.9	12	13	0.9	1
O=c1c2ccccc2cnn1-c1ccc(Br)cc1	0.9	7	48	0.5	4
O=c1oc(-c2ccccc2)nc2sc3c(c12)CCCC3	0.9	13	43	0.6	1
COc1ccccc1N(CC(=O)NCCSc1ccc(Cl)cc1)S(C)(=O)=O	0.8	18	-7	1.1	5
Cc1c(C(=O)OC2CCCC2)[nH]c2c1C(=O)CC(c1ccco1)C2 (configuration not stated)	0.8	24	-5	1	-29
Fc1ccc2nc(Nc3nc4cc5c(cc4s3)OCCO5)sc2c1	0.8	15	52*	0.5	1
c1cc2c(cc1C1=NNC(=NC3CC3)SC1)OCCO2	0.9	8	96*	0	4
CCOc1cc(C(=O)Nc2cc(C)on2)cc(OCC)c1OCC	1	1	-4	1	0
Oc1ccc(-c2csc(Nc3ncccn3)n2)cc1	1.1	-5	56*	0.4	-1
O=C(Cn1nc(C(F)(F)F)c2c1CCC2)NCc1ccc(Cl)cc1	0.9	7	-6	1.1	7
CCCCn1c(SCC(=O)Nc2cc(C)on2)nc2ccccc2c1=O	1	0	-6	1.1	8
O=c1oc(-c2cccs2)nc2sc3c(c12)CCCCC3	0.8	22	67*	0.3	11
Clc1ccc(-c2nnc(SCc3ccon3)o2)c(Cl)c1	0.9	13	78*	0.2	-9
O=C(C1=C[C@@H](C2CCCCC2)C[C@@H](OCCCCO)O1)N1CCOCC1	0.9	14	-6	1.1	7
CNC(=O)CNC(=O)Nc1ccc(Cl)c(Cl)c1	0.3	67*	-5	1.1	7
CCOc1ccc2nc(NC(=O)c3ccoc3C)sc2c1	0.9	11	58*	0.4	10
CC(=O)Nc1ccc(S(=O)(=O)Nc2nc3ccccc3nc2N2CCCC2)cc1	0.5	50*	-5	1	-3
SMILES	Diaphorase act	Diaph inh CS	FLuc inhib CS	FLuc act counter	G6PDH counter
COc1ccc2nc(N=Nc3ccc(N(C)C)cc3)sc2c1	0.9	6	95*	0.1	1
S=C(Nc1ccc(Cl)cc1)c1nc2ccccc2s1	0.9	14	2	1	7
CCOc1ccc(-c2nnc(-c3ccccc3)o2)cc1	1	2	75*	0.3	7
Fc1ccc(-c2cnn3c(-c4cccs4)ccnc23)cc1	1.2	-18	83*	0.2	-6
CC1=NN(C(=O)Cn2nc([N+](=O)[O-])c(Br)c2C)C(O)(C(F)(F)F)C1 (configuration not stated)	0.9	7	-10	1.1	2
COc1ccc(-c2nc(CN3CCCCC3c3nccn3C)c(C)o2)c(C)c1C (configuration not stated)	1	2	-5	1.1	5
OCCN1CCN(Cc2cc(Cl)c3cccnc3c2O)CC1	0.3	69*	-2	1	53*
CN(C)c1ccc(-c2nc3ccccc3n2C)cc1	0.9	10	96*	0	7
CO[C@H]1C=CO[C@@]2(C)Oc3c(C)c(O)c4c(O)c(c(C=NN5CCN(C6CCCC6)CC5)c(O)c4c3C2=O)NC(=O)C(C)=CC=C[C@H](C)[C@H](O)[C@@H](C)[C@@H](O)[C@@H](C)[C@H](OC(C)=O)[C@@H]1C	0.2	84*	2	1	14
O=C(Nc1ccccn1)c1ccc2ccccc2n1	1.2	-16	84*	0.2	7
Cc1csc(NC(=O)/C=C/c2ccc3c(c2)OCO3)n1	0.9	7	77*	0.2	8
Cc1ccn2c(c1)nc(=S)n2C(=O)c1ccccc1	1	4	96*	0	6
COc1ccccc1/C=N/NC(=O)c1ccc(-c2ccccc2)cc1	0.9	10	-3	1	0
Clc1ccc(OCCSc2ncccn2)cc1	0.9	6	9	0.9	2
CCOC(=O)c1ccc(N2C(=O)c3n[nH]c(-c4ccco4)c3C2c2cccc([N+](=O)[O-])c2)cc1 (configuration not stated)	0.8	18	-7	1.1	3
COc1ccc(CCNC(=O)c2cnn3c(C(F)F)cc(C)nc23)cc1OC	0.2	78*	-7	1.1	5
O=C(Nc1ccccc1)C1=C[C@@H](c2ccc(C(F)(F)F)cc2)C[C@@H](OCc2ccc(CO)cc2)O1	0.8	25	-3	1	12
COc1ccccc1C(=O)NCC(=O)NNc1ncnc(N)c1[N+](=O)[O-]	1	5	2	1	8
CCCc1cc(=O)[nH]c(SCC(=O)N2CCCc3ccccc32)n1	1	2	72*	0.3	15
NS(=O)(=O)c1cccc(NC(=O)/C=C/c2cccs2)c1	0.8	16	73*	0.3	-3
Cc1ccc(C(=O)Nc2sc3c(c2C(=O)O)CCCCC3)o1	0.8	21	86*	0.1	10
O=C(Nc1ccc(C(=O)N2CCOCC2)cc1)c1cnn2c(C(F)F)cc(-c3ccccc3)nc12	0.8	19	-2	1	21
